Laboratory results as given in ChEMBL document CHEMBL3272325, “Structure-activity relationships of dimeric Catharanthus alkaloids. 1. Deacetylvinblastine amide (vindesine) sulfate” (J Med Chem, 1978).
Active and inactive are the calls of the source. No cut-off for these calls is given here.

What was measured:
B16 [1] = assay: Antitumor activity against mouse B16 cells allografted in B6D2F1 mouse assessed as mean survival time at 0.389 mg/kg/day, ip administered on day 1, 5 and 9 (reference value: 20.0 days); format: functional; conditions: route intraperitoneal
In short: (§1)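 Male B6D2F1 mice implanted ip on day 0 with 0.25 mL of a 20% (w/v) B16 melanoma brei. Alkaloid sulfate salts given ip on days 1, 5, 9 or on days 5, 9, 13, groups of 10, against 30 untreated controls. Read-outs: median survival time with range of individual deaths, and percent increase in life span, with survivors counted on day 56.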

B16 [2] = assay: Antitumor activity against mouse B16 cells allografted in B6D2F1 mouse assessed as mean survival time at 0.648 mg/kg/day, ip administered on day 1, 5 and 9 (reference value: 20.0 days); format: functional; conditions: route intraperitoneal; in short: as §1
P388 [3] = assay: Antitumor activity against mouse P388 cells allografted in mouse assessed as increase in life span at 9 mg/kg/day, ip after 1 day; format: functional; conditions: 24 h, route intraperitoneal
In short: (§2)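 P388 ascites implanted ip in mice, 10 animals per group. Sulfate salts given ip either daily on days 1-9 or as a single dose on day 1. Median life span was calculated using all deaths and survivors. Percent increase in life span was taken over untreated controls. The highest nontoxic dose was noted.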

B16 [4] = assay: Antitumor activity against mouse B16 cells allografted in B6D2F1 mouse assessed as mean survival time at 1.08 mg/kg/day, ip administered on day 1, 5 and 9 (reference value: 20.0 days); format: functional; conditions: route intraperitoneal; in short: as §1
P388 [5] = assay: Antitumor activity against mouse P388 cells allografted in mouse assessed as increase in life span at 6 mg/kg/day, ip after 1 day; format: functional; conditions: 24 h, route intraperitoneal; in short: as §2
P388 [6] = assay: Antitumor activity against mouse P388 cells allografted in mouse assessed as increase in life span at 4 mg/kg/day, ip after 1 day; format: functional; conditions: 24 h, route intraperitoneal; in short: as §2
P388 [7] = assay: Antitumor activity against mouse P388 cells allografted in mouse assessed as increase in life span at 2.7 mg/kg/day, ip after 1 day; format: functional; conditions: 24 h, route intraperitoneal; in short: as §2
B16 [8] = assay: Antitumor activity against mouse B16 cells allografted in B6D2F1 mouse assessed as mean survival time at 1.8 mg/kg/day, ip administered on day 1, 5 and 9 (reference value: 20.0 days); format: functional; conditions: route intraperitoneal; in short: as §1
B16 [9] = assay: Antitumor activity against mouse B16 cells allografted in B6D2F1 mouse assessed as mean survival time at 3 mg/kg/day, ip administered on day 1, 5 and 9 (reference value: 20.0 days); format: functional; conditions: route intraperitoneal; in short: as §1
[10] = Toxicity in ip dosed mouse allografted with mouse p388 cells administered from day 1 to day 9; format: organism-based; conditions: in vivo, read-out: MNTD; in short: as §2
[11] = Toxicity in ip dosed mouse allografted with mouse p388 cells after 1 day; format: organism-based; conditions: in vivo, read-out: MNTD; in short: as §2
B16 [12] = assay: Antitumor activity against mouse B16 cells allografted in B6D2F1 mouse assessed as increase in life span at 3 mg/kg/day, ip administered on day 1, 5 and 9 measured for 56 days relative to untreated control; format: functional; conditions: route intraperitoneal; in short: as §1
B16 [13] = assay: Antitumor activity against mouse B16 cells allografted in B6D2F1 mouse assessed as increase in life span at 1.8 mg/kg/day, ip administered on day 1, 5 and 9 measured for 56 days relative to untreated control; format: functional; conditions: route intraperitoneal; in short: as §1
B16 [14] = assay: Antitumor activity against mouse B16 cells allografted in B6D2F1 mouse assessed as increase in life span at 1.08 mg/kg/day, ip administered on day 1, 5 and 9 measured for 56 days relative to untreated control; format: functional; conditions: route intraperitoneal; in short: as §1
B16 [15] = assay: Antitumor activity against mouse B16 cells allografted in B6D2F1 mouse assessed as increase in life span at 0.648 mg/kg/day, ip administered on day 1, 5 and 9 measured for 56 days relative to untreated control; format: functional; conditions: route intraperitoneal; in short: as §1
B16 [16] = assay: Antitumor activity against mouse B16 cells allografted in B6D2F1 mouse assessed as increase in life span at 0.389 mg/kg/day, ip administered on day 1, 5 and 9 measured for 56 days relative to untreated control; format: functional; conditions: route intraperitoneal; in short: as §1
B16 [17] = assay: Antitumor activity against mouse B16 cells allografted in B6D2F1 mouse assessed as mean survival time at 3 mg/kg/day, ip administered on day 5, 9 and 13 (reference value: 20.0 days); format: functional; conditions: route intraperitoneal; in short: as §1
B16 [18] = assay: Antitumor activity against mouse B16 cells allografted in B6D2F1 mouse assessed as mean survival time at 1.8 mg/kg/day, ip administered on day 5, 9 and 13 (reference value: 20.0 days); format: functional; conditions: route intraperitoneal; in short: as §1
B16 [19] = assay: Antitumor activity against mouse B16 cells allografted in B6D2F1 mouse assessed as mean survival time at 1.08 mg/kg/day, ip administered on day 5, 9 and 13 (reference value: 20.0 days); format: functional; conditions: route intraperitoneal; in short: as §1
B16 [20] = assay: Antitumor activity against mouse B16 cells allografted in B6D2F1 mouse assessed as mean survival time at 0.648 mg/kg/day, ip administered on day 5, 9 and 13 (reference value: 20.0 days); format: functional; conditions: route intraperitoneal; in short: as §1
B16 [21] = assay: Antitumor activity against mouse B16 cells allografted in B6D2F1 mouse assessed as mean survival time at 0.389 mg/kg/day, ip administered on day 5, 9 and 13 (reference value: 20.0 days); format: functional; conditions: route intraperitoneal; in short: as §1
B16 [22] = assay: Antitumor activity against mouse B16 cells allografted in B6D2F1 mouse assessed as increase in life span at 3 mg/kg/day, ip administered on day 5, 9 and 13 measured for 56 days relative to untreated control; format: functional; conditions: route intraperitoneal; in short: as §1
B16 [23] = assay: Antitumor activity against mouse B16 cells allografted in B6D2F1 mouse assessed as increase in life span at 1.8 mg/kg/day, ip administered on day 5, 9 and 13 measured for 56 days relative to untreated control; format: functional; conditions: route intraperitoneal; in short: as §1
B16 [24] = assay: Antitumor activity against mouse B16 cells allografted in B6D2F1 mouse assessed as increase in life span at 1.08 mg/kg/day, ip administered on day 5, 9 and 13 measured for 56 days relative to untreated control; format: functional; conditions: route intraperitoneal; in short: as §1
B16 [25] = assay: Antitumor activity against mouse B16 cells allografted in B6D2F1 mouse assessed as increase in life span at 0.648 mg/kg/day, ip administered on day 5, 9 and 13 measured for 56 days relative to untreated control; format: functional; conditions: route intraperitoneal; in short: as §1
B16 [26] = assay: Antitumor activity against mouse B16 cells allografted in B6D2F1 mouse assessed as increase in life span at 0.389 mg/kg/day, ip administered on day 5, 9 and 13 measured for 56 days relative to untreated control; format: functional; conditions: route intraperitoneal; in short: as §1
[27] = Antitumor activity against mouse Ridgeway osteogenic sarcoma cells allografted in mouse at 0.1 to 0.35 mg/kg/day, ip; format: functional; conditions: route intraperitoneal
In short: (§3)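 Sulfate salts given ip on days 1-9 against ROS and GLS in mice; tumor growth scored as percent inhibition versus controls (+++ = 75-100%, ++ = 50-75%, ± = under 25%).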

[28] = Antitumor activity against mouse Gardner lymphosarcoma cell allografted in mouse at 0.1 to 0.35 mg/kg/day, ip; format: functional; conditions: route intraperitoneal; in short: as §3
[29] = Acute toxicity in ip dosed mouse; format: organism-based; conditions: in vivo
P388 [30] = assay: Antitumor activity against mouse P388 cells allografted in mouse assessed as survival at 2.7 mg/kg/day after 1 day; format: functional, organism-based
In short: (§4)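 P388 ascites implanted ip in mice; sulfate salts dosed either daily or as a single dose on day 1, 10 animals per group. Survivors per total were recorded, median life span was calculated using all deaths and survivors, and percent increase of life span was reported.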

[31] = Antitumor activity against mouse P1534(J) cells allografted in mouse assessed as tumor growth inhibition at 0.35 mg/kg/day, ip administered from day 1 to day 9 relative to unreated control; format: functional; conditions: P1534J, route intraperitoneal, read-out: TGI
In short: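 P1534(J) leukemia implanted subcutaneously in mice; sulfate salts given ip on days 1-9. Read-out is percent inhibition of tumor growth versus untreated controls.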

[32] = Toxicity in ip dosed mouse allografted with mouse P1534(J) cells administered from day 1 to day 9; format: organism-based; conditions: in vivo, read-out: MNTD
In short: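 P1534(J) leukemia implanted subcutaneously in mice. Sulfate salts given ip daily on days 1-9. Read-out was percent inhibition of tumor growth relative to untreated controls. The highest nontoxic dose was recorded.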

P388 [33] = assay: Antitumor activity against mouse P388 cells allografted in mouse assessed as survival at 4 mg/kg/day after 1 day; format: functional, organism-based; in short: as §4
P388 [34] = assay: Antitumor activity against mouse P388 cells allografted in mouse assessed as survival at 0.4 mg/kg/day administered from day 1 to day 9; format: functional, organism-based; in short: as §4
P388 [35] = assay: Antitumor activity against mouse P388 cells allografted in mouse assessed as increase in life span at 0.9 mg/kg/day, ip administered from day 1 to day 9 relative to untreated control; format: functional; conditions: route intraperitoneal; in short: as §2
P388 [36] = assay: Antitumor activity against mouse P388 cells allografted in mouse assessed as increase in life span at 0.6 mg/kg/day, ip administered from day 1 to day 9 relative to untreated control; format: functional; conditions: route intraperitoneal; in short: as §2
P388 [37] = assay: Antitumor activity against mouse P388 cells allografted in mouse assessed as increase in life span at 0.4 mg/kg/day, ip administered from day 1 to day 9 relative to untreated control; format: functional; conditions: route intraperitoneal; in short: as §2
P388 [38] = assay: Antitumor activity against mouse P388 cells allografted in mouse assessed as increase in life span at 0.27 mg/kg/day, ip administered from day 1 to day 9 relative to untreated control; format: functional; conditions: route intraperitoneal; in short: as §2
[39] = Acute toxicity in rat; format: organism-based; conditions: in vivo

With `CC[C@]1(O)C[C@@H]2CN(CCc3c([nH]c4ccccc34)[C@@](C(=O)OC)(c3cc4c(cc3OC)N(C)[C@H]3[C@@](O)(C(=O)OC)[C@H](OC(C)=O)[C@]5(CC)C=CCN6CC[C@]43[C@@H]65)C2)C1.O=S(=O)(O)O` [VINBLASTINE SULFATE] the MST (B16 [1]) was 32 days, the MST (B16 [2]) was 33.5 days and the ILS at 9 mg/kg/day (P388 [3]) was 127%. The MST (B16 [4]) was 35.5 days, the ILS at 6 mg/kg/day (P388 [5]) was 109% and the ILS at 4 mg/kg/day (P388 [6]) was 95%. For the same compound, the ILS at 2.7 mg/kg/day (P388 [7]) was 81%, the MST (B16 [8]) was 38.5 days and the MST (B16 [9]) was 40.5 days. It also gave an MTD [10] of 0.9 mg/kg/day, an MTD at 24 h [11] of 9 mg/kg/day and an ILS at 3 mg/kg/day (B16 [12]) of 102%. It also gave an ILS at 1.8 mg/kg/day (B16 [13]) of 92%, an ILS at 1.08 mg/kg/day (B16 [14]) of 78% and an ILS at 0.648 mg/kg/day (B16 [15]) of 68%. It also gave an ILS at 0.389 mg/kg/day (B16 [16]) of 60%, an MST (B16 [17]) of 32.5 days and an MST (B16 [18]) of 25 days. For the same compound, the MST (B16 [19]) was 27.5 days, the MST (B16 [20]) was 28 days and the MST (B16 [21]) was 22.5 days. The ILS at 3 mg/kg/day (B16 [22]) was 62%, the ILS at 1.8 mg/kg/day (B16 [23]) was 25% and the ILS at 1.08 mg/kg/day (B16 [24]) was 39%. For the same compound, the ILS at 0.648 mg/kg/day (B16 [25]) was 40%, the ILS at 0.389 mg/kg/day (B16 [26]) was 12% and the TGI [27] was under 25%. For the same compound, the TGI [28] was under 25%, the LD50 [29] was 10 mg/kg and the Activity (P388 [30]) was “inactive”. For the same compound, the inhibition in vivo at 0.35 mg/kg/day [31] was 54%, the MTD [32] was 0.35 mg/kg/day and the Activity (P388 [33]) was “inactive”. For the same compound, the Activity (P388 [34]) was “inactive”, the ILS at 0.9 mg/kg/day (P388 [35]) was 109% and the ILS at 0.6 mg/kg/day (P388 [36]) was over 263%. The ILS at 0.4 mg/kg/day (P388 [37]) was 72%, the ILS at 0.27 mg/kg/day (P388 [38]) was 131% and the LD50 [39] was 2.9 mg/kg.
